Published values collected from several papers.
Protocols differ between the studies behind these lines.
Target: Insulin-like growth factor 1 receptor (IGF1R, Homo sapiens, UniProt P08069)

SMILES | test | setting | endpoint | result
C[C@H]1CC[C@H](n2c3cnccc3c3cnc(Nc4ccc5c(n4)CCN(C(=O)CO)C5)nc32)CC1 | binding | 1 µM | remaining binding | 100%
C#Cc1cnc(Nc2ccnc(CO)c2)nc1Nc1ccccc1S(C)(=O)=NC#N (stereo not drawn) | cell-free assay | 1 µM | remaining signal | 36%
C1=C/COCc2cc(ccc2OCCN2CCCC2)Nc2nccc(n2)-c2cccc(c2)COC/1 | binding | 0.1 µM | remaining binding | 83%
N#Cc1ccc(NC(=O)Nc2ccccc2)cc1 | cell-free assay, competition with immobilised ligand | 25 µM | remaining binding | 100%
COc1ccc2oc(-c3ccc4nc(N)oc4c3)c/c(=N\c3ccccc3NC(=O)CCN)c2c1 | binding | 1 µM | remaining binding | 93%
C=CC(=O)N1CCC([C@@H]2CCNc3c(C(N)=O)c(-c4ccc(Oc5ccccc5)cc4)nn32)CC1 | cell-free assay | 1 µM | inhibition | 14%
CN1CCN(C(=O)c2ccc(NC(=O)Nc3ccc(N(C)c4ccnc(Nc5ccc(CS(C)(=O)=O)cc5)n4)cc3)cc2)CC1 | binding | 1 µM | remaining binding | 100%
CCCCC(=O)Nc1ccc(-c2ccc3ncn(CCC)c(=O)c3c2)cn1 | binding, competition with immobilised ligand | 0.5 µM | remaining binding | 98%
CC#CC(=O)N1CCC[C@H]1c1nc(-c2ccc(C(=O)Nc3ccccn3)cc2)c2c(N)nccn12 | enzyme activity, inhibitor | 1 µM | inhibition | 3%
